Experimental data from paper PMC11319731 (Nature Communications, 2024).

Assays:
[1] = molecular target: PD-L1 in HCT116 cells (Homo sapiens, UniProt Q9NZQ7); experiment: Immunofluorescence; type: cell-based; conditions: HCT116, incubation for 10 h, LSCM
In short: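 HCT116 colon cancer cells were exposed to test peptide carrying an N-terminal Arg6 cell-penetrating hexamer, or to an Arg6-tagged random-sequence control peptide. PD-L1 was labelled with red dye and HSC70 or LAMP2 with green dye, and cells were imaged by laser scanning confocal microscopy (10 h incubation stated for the HSC70 pairing). Intensity profiles were plotted along a line, with colocalization given as Pearson's R.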

[2] = tested on: PD-L2, B7H3 (CD276), B7H4, Vista; experiment: Western blot of other PD-L1 family proteins in HCT116; type: cell-based; conditions: 5μM Arg6-MPHP, HCT116, WB

Sequence of PD-L1 in HCT116 cells (Q9NZQ7 19-290): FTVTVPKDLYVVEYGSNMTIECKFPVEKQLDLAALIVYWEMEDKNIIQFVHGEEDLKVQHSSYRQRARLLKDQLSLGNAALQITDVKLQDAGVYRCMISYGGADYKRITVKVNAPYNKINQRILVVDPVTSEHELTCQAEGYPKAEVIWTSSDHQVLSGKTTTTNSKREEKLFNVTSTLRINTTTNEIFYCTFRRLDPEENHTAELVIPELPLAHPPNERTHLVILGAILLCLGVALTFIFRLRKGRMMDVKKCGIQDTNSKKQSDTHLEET

C[C@H](O)[C@@H](NC(=O)[C@H]1CCCN1C(=O)[C@@H](CCCCN)NC(=O)[C@@H](CO)NC(=O)[C@@H](Cc1ccc(O)cc1)NC(=O)[C@@H](CC(N)=O)NC(=O)CCOCCOCCOCCNC(=O)[C@H](CCC(N)=O)NC(=O)[C@H](CCCNC(=N)N)NC(=O)[C@H](Cc1ccccc1)NC(=O)[C@H](CCC(=O)O)NC(=O)[C@H](CCCCN)NC(=O)[C@H](CS)NC(=O)[C@H](CCCNC(=N)N)NC(=O)[C@H](CCCNC(=N)N)NC(=O)[C@H](CCCNC(=N)N)NC(=O)[C@H](CCCNC(=N)N)NC(=O)[C@H](CCCNC(=N)N)NC(=O)[C@@H](N)CCCNC(=N)N)C(=O)N[C@H](CC(=O)O)C(=O)N[C@H](CCCNC(=N)N)C(=O)N[C@H](CCC(N)=O)C(=O)N[C@H](Cc1ccc(O)cc1)C(=O)N[C@H](Cc1c[nH]cn1)C(=O)N[C@H](Cc1ccccc1)C(=O)O [Arg6-MPHP]
colocalization of PD-L1 and HSC70 [1]: conspicuous colocalization
impact on other PD-L1 family proteins (PD-L2, B7H3 (CD276), B7H4, Vista) [2]: negligible
